According to ChEMBL document CHEMBL1138914, “Design, synthesis, and structure-activity relationships of novel 2-substituted pyrazinoylguanidine epithelial sodium channel blockers: drugs for cystic fibrosis and chronic bronchitis” (J Med Chem, 2006):

Tested on: Epithelial cell
Experiment: Recovery of short-circuit current in dog primary bronchial epithelial cells
Type: functional, Canis lupus familiaris
Summary of the method: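 Canine primary bronchial epithelial monolayers in modified Ussing chambers, KRB pH 7.4, 37 °C, voltage clamped to 0 mV. After a full apical concentration-effect series, the mucosal bath was replaced with KRB three consecutive times. Short-circuit current was read 3 min after the third wash and expressed as percent of starting (basal) current.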

Compared with `N/C(=N\C(=O)c1nc(Cl)c(N)nc1N)NCCCCCCc1ccccc1`, `N/C(=N\C(=O)c1nc(Cl)c(N)nc1N)NCCCCCc1ccccc1` is lower in Activity: 12% for the first, 6% for the second.

Going from `N/C(=N\C(=O)c1nc(Cl)c(N)nc1N)NCCCCc1ccccc1OCCO` to `N/C(=N\C(=O)c1nc(Cl)c(N)nc1N)NCCCCc1ccccc1OCC(O)CO` (configuration not stated), the Activity rises from 21% to 63%.

Going from `N/C(=N\C(=O)c1nc(Cl)c(N)nc1N)NCCCCc1ccc(OCC(=O)O)cc1` to `N/C(=N\C(=O)c1nc(Cl)c(N)nc1N)NCCCCc1ccc(OCCC(=O)O)cc1`, the Activity falls from 79% to 65%.

First: COc1ccc(CCCCC/N=C(\N)NC(=O)c2nc(Cl)c(N)nc2N)cc1
Second: COc1ccc(CCCC/N=C(\N)NC(=O)c2nc(Cl)c(N)nc2N)cc1
The Activity of the first is lower: 5.5% for the first, 19% for the second.

Compared with `N/C(=N\C(=O)c1nc(Cl)c(N)nc1N)NCCCCc1ccc(OC[C@H](O)CO)cc1`, `N/C(=N\C(=O)c1nc(Cl)c(N)nc1N)NCCCCc1ccc(OC[C@@H](O)CO)cc1` is lower in Activity: 25% for the first, 18% for the second.

First: N/C(=N\C(=O)c1nc(Cl)c(N)nc1N)NCCCCc1ccccc1
Second: N/C(=N\C(=O)c1nc(Cl)c(N)nc1N)NCCCc1ccccc1
The Activity of the first is lower: 16% for the first, 23% for the second.

`N/C(=N\C(=O)c1nc(Cl)c(N)nc1N)NCCc1ccc(O)cc1` and `N/C(=N\C(=O)c1nc(Cl)c(N)nc1N)NCCCc1ccc(O)cc1` are the same in Activity: 65% for the first, 65% for the second.

Compared with `N/C(=N\C(=O)c1nc(Cl)c(N)nc1N)NCCCCCCCCc1ccccc1`, `N/C(=N\C(=O)c1nc(Cl)c(N)nc1N)NCCc1ccccc1` is higher in Activity: 12% for the first, 21% for the second.

Going from `N/C(=N\C(=O)c1nc(Cl)c(N)nc1N)NCCCCc1ccc(O)cc1` to `N/C(=N\C(=O)c1nc(Cl)c(N)nc1N)NCCCCCc1ccc(O)cc1`, the Activity rises from 24% to 29%.

First: CCCCCC/N=C(\N)NC(=O)c1nc(Cl)c(N)nc1N
Second: CCCCCCCC/N=C(\N)NC(=O)c1nc(Cl)c(N)nc1N
The Activity of the first is higher: 24% for the first, 7% for the second.

Going from `COc1ccc(CCC/N=C(\N)NC(=O)c2nc(Cl)c(N)nc2N)cc1` to `COc1ccc(COCC/N=C(\N)NC(=O)c2nc(Cl)c(N)nc2N)cc1`, the Activity rises from 57% to 72%.

First: N/C(=N\C(=O)c1nc(Cl)c(N)nc1N)NCCCCc1ccc(O)c(O)c1
Second: N/C(=N\C(=O)c1nc(Cl)c(N)nc1N)NCCCCc1cccc(O)c1
The Activity of the first is higher: 45% for the first, 14% for the second.

Going from `N/C(=N\C(=O)c1nc(Cl)c(N)nc1N)NCCCCc1ccc(OCCO)cc1` to `N/C(=N\C(=O)c1nc(Cl)c(N)nc1N)NCCCCc1ccc(OCCCO)cc1`, the Activity falls from 29% to 17%.

Compared with `N=C(NC(=O)c1nc(Cl)c(N)nc1N)Nc1ccccc1`, `N/C(=N\C(=O)c1nc(Cl)c(N)nc1N)NCc1ccccc1` [BENZAMIL] is higher in Activity: 15% for the first, 47% for the second.

Going from `N/C(=N\C(=O)c1nc(Cl)c(N)nc1N)NCCCCc1cccc(OCCO)c1` to `N/C(=N\C(=O)c1nc(Cl)c(N)nc1N)NCCCCc1cccc(OCC(O)CO)c1` (configuration not stated), the Activity rises from 30% to 37%.

Going from `N/C(=N\C(=O)c1nc(Cl)c(N)nc1N)NCCCOc1ccc(O)cc1` to `N/C(=N\C(=O)c1nc(Cl)c(N)nc1N)NCCCCc1ccc(OCC(O)CO)cc1` (configuration not stated) [552-02 FREE BASE], the Activity falls from 73% to 20%.

Compared with `N/C(=N\C(=O)c1nc(Cl)c(N)nc1N)NCCCCc1ccc(N)cc1`, `N/C(=N\C(=O)c1nc(Cl)c(N)nc1N)NCCCCc1ccc(CO)cc1` is lower in Activity: 36% for the first, 20% for the second.

Going from `N/C(=N\C(=O)c1nc(Cl)c(N)nc1N)NCCCCc1ccc(C(=O)O)cc1` to `N/C(=N\C(=O)c1nc(Cl)c(N)nc1N)NCCCCc1ccc(OS(=O)(=O)O)cc1`, the Activity falls from 65% to 53%.

Going from `COc1ccc(OCCC/N=C(\N)NC(=O)c2nc(Cl)c(N)nc2N)cc1` to `COC(=O)c1ccc(CCCC/N=C(\N)NC(=O)c2nc(Cl)c(N)nc2N)cc1`, the Activity falls from 25% to 13%.

Going from `N/C(=N\C(=O)c1nc(Cl)c(N)nc1N)NCCO` to `N/C(=N\C(=O)c1nc(Cl)c(N)nc1N)NCCCCc1ccccc1O`, the Activity falls from 77% to 11%.

Going from `N/C(=N\C(=O)c1nc(Cl)c(N)nc1N)NCCCCc1ccc(OC2O[C@H](C(=O)O)[C@@H](O)[C@H](O)[C@H]2O)cc1` (some centres not stated) to `N=C(N)NC(=O)c1nc(Cl)c(N)nc1N` [AMILORIDE], the Activity rises from 86% to 96%.
